Measured values reported in ChEMBL document CHEMBL1667774, “Synthesis and evaluation of a class of new coumarin triazole derivatives as potential antimicrobial agents” (2011).
Values after ≈ are worked out from the molar mass of the structure shown.

Columns and labels:
Staphylococcus aureus [1] = test: Antimicrobial activity against Staphylococcus aureus ATCC 25923 by twofold broth dilution method; type: functional
Outline: (§1)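 Two-fold broth dilution in 96-well micro-test plates, following NCCLS recommendations. Enoxacin and Chloromycin served as positive controls for bacteria, and Fluconazole for fungi. The read-out is the MIC in µg/mL.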

Staphylococcus aureus [2] = test: Antimicrobial activity against methicillin-resistant Staphylococcus aureus N 315 by twofold broth dilution method; type: functional
Outline: (§2)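 Antibacterial MIC, determined by two-fold serial broth dilution following the NCCLS-recommended method. Clinical antimicrobial drugs were run alongside as positive controls.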

Bacillus subtilis = test: Antimicrobial activity against Bacillus subtilis ATCC 6633 by twofold broth dilution method; type: functional; outline: as §1
Micrococcus luteus = test: Antimicrobial activity against Micrococcus luteus ATCC 4698 by twofold broth dilution method; type: functional; outline: as §1
Escherichia coli = test: Antimicrobial activity against Escherichia coli ATCC 25922 by twofold broth dilution method; type: functional; outline: as §1
Proteus vulgaris = test: Antimicrobial activity against Proteus vulgaris ATCC 6896 by twofold broth dilution method; type: functional; outline: as §1
Salmonella typhi = test: Antimicrobial activity against Salmonella typhi ATCC 9484 by twofold broth dilution method; type: functional, Salmonella enterica subsp. enterica serovar Typhi; conditions: Salmonella enterica; outline: as §2
Shigella dysenteriae = test: Antimicrobial activity against Shigella dysenteriae ATCC 49550 by twofold broth dilution method; type: functional; outline: as §2
Candida albicans = test: Antifungal activity against Candida albicans ATCC 76615 by twofold broth dilution method; type: functional; outline: as §1
Saccharomyces cerevisiae = test: Antifungal activity against Saccharomyces cerevisiae ATCC 9763 by twofold broth dilution method; type: functional; outline: as §1
Aspergillus fumigatus = test: Antifungal activity against Aspergillus fumigatus ATCC 96918 by twofold broth dilution method; type: functional; outline: as §1

Row | Compound | MIC (Staphylococcus aureus [1]) [mg/L] | MIC (Staphylococcus aureus [2]) [mg/L] | MIC (Bacillus subtilis) [mg/L] | MIC (Micrococcus luteus) [mg/L] | MIC (Escherichia coli) [mg/L] | MIC (Proteus vulgaris) [mg/L] | MIC (Salmonella typhi) [mg/L] | MIC (Shigella dysenteriae) [mg/L] | MIC (Candida albicans) [mg/L] | MIC (Saccharomyces cerevisiae) [mg/L] | MIC (Aspergillus fumigatus) [mg/L]
1 | Cc1cc(=O)oc2cc(OCCCCBr)ccc12 | 128 (≈ 411 µM) | 256 (≈ 823 µM) | 128 (≈ 411 µM) | 128 (≈ 411 µM) | 256 (≈ 823 µM) | 256 (≈ 823 µM) | 256 (≈ 823 µM) | 512 (≈ 1650 µM) | 128 (≈ 411 µM) | 256 (≈ 823 µM) | 512 (≈ 1650 µM)
2 | Cc1cc(=O)oc2cc(OCCCCCBr)ccc12 | 128 (≈ 394 µM) | 256 (≈ 787 µM) | 128 (≈ 394 µM) | 256 (≈ 787 µM) | 512 (≈ 1570 µM) | 512 (≈ 1570 µM) | 512 (≈ 1570 µM) | 256 (≈ 787 µM) | 128 (≈ 394 µM) | 512 (≈ 1570 µM) | 256 (≈ 787 µM)
3 | Cc1cc(=O)oc2cc(OCCCCCCBr)ccc12 | 64 (≈ 189 µM) | 256 (≈ 755 µM) | 128 (≈ 377 µM) | 64 (≈ 189 µM) | 512 (≈ 1510 µM) | 256 (≈ 755 µM) | 256 (≈ 755 µM) | 512 (≈ 1510 µM) | 256 (≈ 755 µM) | 256 (≈ 755 µM) | 512 (≈ 1510 µM)
4 | Cc1cc(=O)oc2cc(OCCCCCBr)cc(OCCCCCBr)c12 | 128 (≈ 261 µM) | 256 (≈ 522 µM) | 128 (≈ 261 µM) | 128 (≈ 261 µM) | 512 (≈ 1040 µM) | 256 (≈ 522 µM) | 256 (≈ 522 µM) | 256 (≈ 522 µM) | 128 (≈ 261 µM) | 256 (≈ 522 µM) | 128 (≈ 261 µM)
5 | Cc1cc(=O)oc2cc(OCCCCn3cncn3)ccc12 | 2 (≈ 6.68 µM) | 8 (≈ 26.7 µM) | 2 (≈ 6.68 µM) | 4 (≈ 13.4 µM) | 8 (≈ 26.7 µM) | 16 (≈ 53.5 µM) | 16 (≈ 53.5 µM) | 16 (≈ 53.5 µM) | 2 (≈ 6.68 µM) | 4 (≈ 13.4 µM) | 16 (≈ 53.5 µM)
6 | Cc1cc(=O)oc2cc(OCCCCCn3cncn3)ccc12 | 4 (≈ 12.8 µM) | 16 (≈ 51.1 µM) | 4 (≈ 12.8 µM) | 8 (≈ 25.5 µM) | 32 (≈ 102 µM) | 32 (≈ 102 µM) | 16 (≈ 51.1 µM) | 32 (≈ 102 µM) | 8 (≈ 25.5 µM) | 16 (≈ 51.1 µM) | 16 (≈ 51.1 µM)
7 | Cc1cc(=O)oc2cc(OCCCCCCn3cncn3)ccc12 | 8 (≈ 24.4 µM) | 16 (≈ 48.9 µM) | 8 (≈ 24.4 µM) | 8 (≈ 24.4 µM) | 32 (≈ 97.7 µM) | 32 (≈ 97.7 µM) | 32 (≈ 97.7 µM) | 32 (≈ 97.7 µM) | 16 (≈ 48.9 µM) | 32 (≈ 97.7 µM) | 32 (≈ 97.7 µM)
8 | Cc1cc(=O)oc2cc(OCc3ccc(Cn4cncn4)cc3)ccc12 | 32 (≈ 92.1 µM) | 64 (≈ 184 µM) | 32 (≈ 92.1 µM) | 32 (≈ 92.1 µM) | 64 (≈ 184 µM) | 64 (≈ 184 µM) | 64 (≈ 184 µM) | 64 (≈ 184 µM) | 32 (≈ 92.1 µM) | 64 (≈ 184 µM) | 64 (≈ 184 µM)
9 | Cc1cc(=O)oc2cc(OCCCCn3cncn3)cc(OCCCCn3cncn3)c12 | 1 (≈ 2.28 µM) | 2 (≈ 4.56 µM) | 2 (≈ 4.56 µM) | 1 (≈ 2.28 µM) | 1 (≈ 2.28 µM) | 2 (≈ 4.56 µM) | 1 (≈ 2.28 µM) | 1 (≈ 2.28 µM) | 1 (≈ 2.28 µM) | 2 (≈ 4.56 µM) | 4 (≈ 9.12 µM)
10 | Cc1cc(=O)oc2cc(OCCCCCn3cncn3)cc(OCCCCCn3cncn3)c12 | 2 (≈ 4.29 µM) | 8 (≈ 17.1 µM) | 4 (≈ 8.57 µM) | 4 (≈ 8.57 µM) | 8 (≈ 17.1 µM) | 4 (≈ 8.57 µM) | 4 (≈ 8.57 µM) | 4 (≈ 8.57 µM) | 2 (≈ 4.29 µM) | 4 (≈ 8.57 µM) | 32 (≈ 68.6 µM)
11 | Cc1cc(=O)oc2cc(OCCCCCCn3cncn3)cc(OCCCCCCn3cncn3)c12 | 8 (≈ 16.2 µM) | 16 (≈ 32.3 µM) | 4 (≈ 8.09 µM) | 8 (≈ 16.2 µM) | 8 (≈ 16.2 µM) | 8 (≈ 16.2 µM) | 16 (≈ 32.3 µM) | 8 (≈ 16.2 µM) | 4 (≈ 8.09 µM) | 4 (≈ 8.09 µM) | 32 (≈ 64.7 µM)
12 | Cc1cc(=O)oc2cc(OCc3ccc(Cn4cncn4)cc3)cc(OCc3ccc(Cn4cncn4)cc3)c12 | 32 (≈ 59.9 µM) | 64 (≈ 120 µM) | 64 (≈ 120 µM) | 64 (≈ 120 µM) | 64 (≈ 120 µM) | 32 (≈ 59.9 µM) | 32 (≈ 59.9 µM) | 64 (≈ 120 µM) | 32 (≈ 59.9 µM) | 32 (≈ 59.9 µM) | 64 (≈ 120 µM)
13 | Cc1cc(=O)oc2cc(OCCCCn3cncn3)ccc12.Cl | 2 | 8 | 2 | 2 | 4 | 8 | 16 | 16 | 2 | 4 | 8
14 | Cc1cc(=O)oc2cc(OCc3ccc(Cn4cncn4)cc3)ccc12.Cl | 8 | 16 | 8 | 8 | 16 | 16 | 16 | 16 | 8 | 16 | 16
15 | Cc1cc(=O)oc2cc(OCCCCn3cncn3)cc(OCCCCn3cncn3)c12.Cl | 1 | 2 | 1 | 1 | 1 | 2 | 1 | 1 | 1 | 2 | 2
16 | Cc1cc(=O)oc2cc(OCc3ccc(Cn4cncn4)cc3)cc(OCc3ccc(Cn4cncn4)cc3)c12.Cl | 8 | 16 | 16 | 16 | 8 | 16 | 16 | 16 | 8 | 16 | 16
17 | Cc1cc(=O)oc2cc(OCCCCOc3ccc4c(C)cc(=O)oc4c3)ccc12 | 128 (≈ 315 µM) | 512 (≈ 1260 µM) | 128 (≈ 315 µM) | 128 (≈ 315 µM) | 256 (≈ 630 µM) | 256 (≈ 630 µM) | 256 (≈ 630 µM) | 512 (≈ 1260 µM) | 512 (≈ 1260 µM) | 256 (≈ 630 µM) | 512 (≈ 1260 µM)
18 | O=C(N[C@H](CO)[C@H](O)c1ccc([N+](=O)[O-])cc1)C(Cl)Cl [CHLORAMPHENICOL] | 4 (≈ 12.4 µM) | 16 (≈ 49.5 µM) | 8 (≈ 24.8 µM) | ≤ 4 | 8 (≈ 24.8 µM) | 8 (≈ 24.8 µM) | 4 (≈ 12.4 µM) | 4 (≈ 12.4 µM) |  |  | 
19 | CCn1cc(C(=O)O)c(=O)c2cc(F)c(N3CCNCC3)nc21 [ENOXACIN] | 1 (≈ 3.12 µM) | 4 (≈ 12.5 µM) | 1 (≈ 3.12 µM) | ≤ 1 | 1 (≈ 3.12 µM) | 1 (≈ 3.12 µM) | 2 (≈ 6.24 µM) | 1 (≈ 3.12 µM) |  |  | 
20 | OC(Cn1cncn1)(Cn1cncn1)c1ccc(F)cc1F [FLUCONAZOLE] |  |  |  |  |  |  |  |  | 1 (≈ 3.27 µM) | 2 (≈ 6.53 µM) | 128 (≈ 418 µM)
